Results taken from ChEMBL document CHEMBL5154945, “Discovery and Optimization of Pyrrolopyrimidine Derivatives as Selective Disruptors of the Perinucleolar Compartment, a Marker of Tumor Progression toward Metastasis” (J Med Chem, 2022).
The source made the active and inactive calls. No cut-off for these calls is given here.

Legend:
RPMI-8226 = experiment: Anticancer activity against human RPMI-8226 cells assessed as cell growth inhibition; format: functional, cell-based; settings: dose 1-100 µM, DDE = dose-dependent effect
PC-3M [1] = experiment: Antiproliferative activity against human PC-3M cells expressing PTB/GFP fusion protein assessed as disruption of RNA synthesis marker RP-194 at 1 uM and measured after 1 hr by DAPI staining based immunofluorescence microscopy; format: functional, cell-based
How it was run: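 50,000 PC3M cells on chamber slides were treated with 1 μM compound for 1 h at 37 °C, then fixed in 4% paraformaldehyde for 15 min, permeabilized with 0.3% Triton X-100 and blocked in 3% BSA. Primary antibodies were anti-RPA194 (1:200) and anti-NOPP140 (1:100), overnight at 4 °C, followed by secondary antibodies and DAPI mounting. Confocal images at 63×, three images of about 200 cells per group; counts of bright objects were normalized to DAPI-stained nuclei.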

[2] = target: Muscarinic acetylcholine receptor M1 (Homo sapiens) (UniProt P11229); experiment: Binding affinity to M1 receptor (unknown origin) at 10000 nM by radioligand displacement assay relative to control
Chain of Muscarinic acetylcholine receptor M1 (Homo sapiens) (P11229 whole entry): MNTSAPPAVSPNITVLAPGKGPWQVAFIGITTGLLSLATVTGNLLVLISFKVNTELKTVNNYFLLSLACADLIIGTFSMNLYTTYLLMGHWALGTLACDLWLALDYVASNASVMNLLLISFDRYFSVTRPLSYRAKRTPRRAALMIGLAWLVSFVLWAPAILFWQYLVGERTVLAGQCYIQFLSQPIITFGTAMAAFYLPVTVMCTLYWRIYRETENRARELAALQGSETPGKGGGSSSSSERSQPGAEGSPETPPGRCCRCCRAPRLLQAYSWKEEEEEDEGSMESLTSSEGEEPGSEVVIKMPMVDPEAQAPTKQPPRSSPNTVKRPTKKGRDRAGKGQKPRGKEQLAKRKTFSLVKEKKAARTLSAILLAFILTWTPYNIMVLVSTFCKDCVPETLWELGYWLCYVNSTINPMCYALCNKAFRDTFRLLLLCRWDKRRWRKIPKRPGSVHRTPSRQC

SK-OV-3 = experiment: Anticancer activity against human SK-OV-3 cells assessed as cell growth inhibition; format: functional, cell-based; settings: dose 1-100 µM, DDE = dose-dependent effect
[3] = Tmax in female BALB/c mouse at 5 mg/kg, ip and measured upto 48 hrs by LC-MS/MS analysis; format: ADME, organism-based; settings: in vivo
How it was run: (§1)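 Fed female BALB/c mice, about 6–8 weeks old and 25–30 g, received a single IP dose of 5 or 25 mpk in NMP/PEG400/HP-β-CD aqueous vehicle (0.5 mg/mL for the 5 mpk dose). Three mice per time point were sampled up to 48 h by retro-orbital bleed under isoflurane into K2EDTA. Plasma was spun at 2000 g, 4 °C, frozen at -80 °C, and assayed by LC/MS/MS.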

BT-549 = experiment: Anticancer activity against human BT-549 cells assessed as cell growth inhibition; format: functional, cell-based; settings: dose 1-100 µM, DDE = dose-dependent effect
CAKI-1 = experiment: Anticancer activity against human CAKI-1 cells assessed as cell growth inhibition; format: functional, cell-based; settings: dose 1-100 µM, DDE = dose-dependent effect
UACC-257 = experiment: Anticancer activity against human UACC-257 cells assessed as cell growth inhibition; format: functional, cell-based; settings: dose 1-100 µM, DDE = dose-dependent effect
HT-29 = experiment: Anticancer activity against human HT-29 cells assessed as cell growth inhibition; format: functional, cell-based; settings: dose 1-100 µM, DDE = dose-dependent effect
[4] = target: 5-hydroxytryptamine receptor 2C (Homo sapiens) (UniProt P28335); experiment: Binding affinity to 5-HT2C receptor (unknown origin) at 10000 nM by radioligand displacement assay relative to control
Chain of 5-hydroxytryptamine receptor 2C (Homo sapiens) (P28335 whole entry, the tested form may be a part): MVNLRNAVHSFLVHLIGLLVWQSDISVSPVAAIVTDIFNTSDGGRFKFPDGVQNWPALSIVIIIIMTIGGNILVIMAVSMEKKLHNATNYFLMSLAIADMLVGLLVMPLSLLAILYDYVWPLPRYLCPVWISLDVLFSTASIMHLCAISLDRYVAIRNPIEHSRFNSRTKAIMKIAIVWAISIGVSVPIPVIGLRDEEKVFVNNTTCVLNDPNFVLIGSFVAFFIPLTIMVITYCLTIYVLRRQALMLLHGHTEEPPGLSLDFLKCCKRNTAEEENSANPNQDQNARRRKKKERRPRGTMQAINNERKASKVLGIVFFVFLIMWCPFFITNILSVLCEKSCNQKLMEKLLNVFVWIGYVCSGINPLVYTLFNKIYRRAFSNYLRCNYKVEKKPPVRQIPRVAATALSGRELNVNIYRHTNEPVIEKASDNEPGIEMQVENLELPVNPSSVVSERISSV

PC-3M [5] = experiment: Anticancer activity in human PC-3M cells expressing PTB/GFP fusion protein assessed as perinucleolar compartment disassembly and measured after 24 hrs by Hoechst 33342 staining based microscopic method; format: functional, cell-based
How it was run: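 Imaged by high-content microscopy. Nuclei with PNC spots ≥3 and >0 scored positive. PNC prevalence % = PNC-positive nuclei/total nuclei ×100, normalized to DMSO (0% activity) and 0% PNC (−100%). IC50 from concentration-response.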

SF-268 = experiment: Anticancer activity against human SF-268 cells assessed as cell growth inhibition; format: functional, cell-based; settings: dose 1-100 µM, DDE = dose-dependent effect
PC-3M [6] = experiment: Cytotoxicity against human PC-3M cells expressing PTB/GFP fusion protein assessed as reduction in ATP level at 20 uM and measured after 24 to 48 hrs by ATPlite luminescence assay; format: toxicity, cell-based; settings: time 24-48 hrs
HCT-116 = experiment: Anticancer activity against human HCT-116 cells assessed as cell growth inhibition; format: functional, cell-based; settings: dose 1-100 µM, DDE = dose-dependent effect
KM12 = experiment: Anticancer activity against human KM12 cells assessed as cell growth inhibition; format: functional, cell-based; settings: dose 1-100 µM, DDE = dose-dependent effect
[7] = AUC (0 to 48 hrs) in female BALB/c mouse at 25 mg/kg, ip at 48 hrs by LC-MS/MS analysis; format: ADME, organism-based; set-up: time 48 hrs, dose 25 mg/kg, route ip; settings: in vivo
How it was run: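 Fed female BALB/c mice, about 6–8 weeks old and 25–30 g, received a single IP dose. The vehicle was 5-10% NMP + 20% PEG400 + 70-75% (25% HP-β-CD in water), with the drug at 2.5/0.5 mg/mL. Blood was taken by retro-orbital puncture under isoflurane into K2EDTA tubes, 3 mice per time point, over 48 h. Plasma was prepared at 2000 g, 5 min, 4 °C, and measured by LC/MS/MS.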

[8] = target: 5-hydroxytryptamine receptor 6 (Homo sapiens) (UniProt P50406); experiment: Binding affinity to 5-HT6 receptor (unknown origin) at 10000 nM by radioligand displacement assay relative to control
Chain of 5-hydroxytryptamine receptor 6 (Homo sapiens) (P50406 whole entry): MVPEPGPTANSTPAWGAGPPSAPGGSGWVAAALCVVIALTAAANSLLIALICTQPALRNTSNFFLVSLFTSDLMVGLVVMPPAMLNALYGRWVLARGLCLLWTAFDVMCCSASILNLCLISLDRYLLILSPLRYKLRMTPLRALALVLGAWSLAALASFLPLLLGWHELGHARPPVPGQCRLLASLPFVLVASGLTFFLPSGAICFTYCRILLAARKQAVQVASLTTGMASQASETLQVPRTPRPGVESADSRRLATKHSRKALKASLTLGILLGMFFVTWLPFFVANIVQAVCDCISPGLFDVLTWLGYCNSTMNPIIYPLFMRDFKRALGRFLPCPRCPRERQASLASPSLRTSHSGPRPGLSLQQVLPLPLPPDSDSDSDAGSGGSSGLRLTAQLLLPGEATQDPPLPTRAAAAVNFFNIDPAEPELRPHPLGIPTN

[9] = target: Muscarinic acetylcholine receptor M4 (Homo sapiens) (UniProt P08173); experiment: Binding affinity to M4 receptor (unknown origin) at 10000 nM by radioligand displacement assay relative to control
Chain of Muscarinic acetylcholine receptor M4 (Homo sapiens) (P08173 whole entry): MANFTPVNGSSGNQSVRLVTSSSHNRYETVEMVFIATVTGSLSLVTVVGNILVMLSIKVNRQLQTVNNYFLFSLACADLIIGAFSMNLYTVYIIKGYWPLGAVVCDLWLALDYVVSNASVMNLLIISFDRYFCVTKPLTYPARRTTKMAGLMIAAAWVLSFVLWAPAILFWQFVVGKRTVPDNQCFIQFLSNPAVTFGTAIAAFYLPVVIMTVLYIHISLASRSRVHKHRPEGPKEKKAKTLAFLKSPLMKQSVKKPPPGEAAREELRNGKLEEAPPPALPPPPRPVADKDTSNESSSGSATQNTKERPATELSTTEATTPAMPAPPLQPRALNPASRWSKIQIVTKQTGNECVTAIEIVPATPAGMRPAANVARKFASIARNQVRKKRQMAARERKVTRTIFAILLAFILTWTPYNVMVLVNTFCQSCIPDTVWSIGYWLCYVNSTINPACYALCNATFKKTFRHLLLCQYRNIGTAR

[10] = target: 5-hydroxytryptamine receptor 3A (Homo sapiens) (UniProt P46098); experiment: Binding affinity to 5-HT3 receptor (unknown origin) at 10000 nM by radioligand displacement assay relative to control
Chain of 5-hydroxytryptamine receptor 3A (Homo sapiens) (P46098 whole entry): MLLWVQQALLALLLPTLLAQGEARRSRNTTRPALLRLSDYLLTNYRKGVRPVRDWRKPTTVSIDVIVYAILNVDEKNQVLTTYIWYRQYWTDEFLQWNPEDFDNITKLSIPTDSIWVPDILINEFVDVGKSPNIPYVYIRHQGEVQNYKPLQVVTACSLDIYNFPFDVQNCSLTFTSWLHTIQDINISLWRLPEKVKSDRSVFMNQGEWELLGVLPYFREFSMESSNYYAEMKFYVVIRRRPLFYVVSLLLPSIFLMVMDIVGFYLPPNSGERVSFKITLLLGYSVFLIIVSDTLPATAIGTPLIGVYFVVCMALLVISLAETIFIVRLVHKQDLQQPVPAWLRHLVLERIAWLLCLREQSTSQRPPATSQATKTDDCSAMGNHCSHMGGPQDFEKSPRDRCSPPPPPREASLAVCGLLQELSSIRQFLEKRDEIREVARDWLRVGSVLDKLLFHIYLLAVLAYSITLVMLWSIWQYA

IGROV-1 = experiment: Anticancer activity against human IGROV-1 cells assessed as cell growth inhibition; format: functional, cell-based; settings: dose 1-100 µM, DDE = dose-dependent effect
NCI-H226 = experiment: Anticancer activity against human NCI-H226 cells assessed as cell growth inhibition; format: functional, cell-based; settings: dose 1-100 µM, DDE = dose-dependent effect
in vitro = settings: human, PC-3M cells expressing PTB/GFP fusion protein
MOLT-4 = experiment: Anticancer activity against human MOLT-4 cells assessed as cell growth inhibition; format: functional, cell-based; settings: dose 1-100 µM, DDE = dose-dependent effect
K562 = experiment: Anticancer activity against human K562 cells assessed as cell growth inhibition; format: functional, cell-based; settings: dose 1-100 µM, DDE = dose-dependent effect
[11] = target: Alpha-1A adrenergic receptor (Homo sapiens) (UniProt P35348); experiment: Binding affinity to alpha1A receptor (unknown origin) at 10000 nM by radioligand displacement assay relative to control
Chain of Alpha-1A adrenergic receptor (Homo sapiens) (P35348 whole entry): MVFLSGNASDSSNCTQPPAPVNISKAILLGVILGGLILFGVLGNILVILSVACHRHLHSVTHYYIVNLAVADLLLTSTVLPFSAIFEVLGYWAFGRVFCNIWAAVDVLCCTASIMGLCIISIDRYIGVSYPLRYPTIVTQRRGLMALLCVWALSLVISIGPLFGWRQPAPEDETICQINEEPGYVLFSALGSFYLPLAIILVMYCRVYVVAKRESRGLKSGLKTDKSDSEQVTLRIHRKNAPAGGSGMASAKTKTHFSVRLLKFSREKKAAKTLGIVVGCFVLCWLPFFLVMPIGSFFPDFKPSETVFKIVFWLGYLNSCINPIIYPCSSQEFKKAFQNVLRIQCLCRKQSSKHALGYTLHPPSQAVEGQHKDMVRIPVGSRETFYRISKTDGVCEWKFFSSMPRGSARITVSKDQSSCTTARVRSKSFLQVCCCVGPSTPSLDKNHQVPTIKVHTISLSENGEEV

HL-60(TB) = experiment: Anticancer activity against human HL-60(TB) cells assessed as cell growth inhibition; format: functional, cell-based; settings: dose 1-100 µM, DDE = dose-dependent effect
[12] = target: D(2) dopamine receptor (Homo sapiens) (UniProt P14416); experiment: Binding affinity to D2 receptor (unknown origin) at 10000 nM by radioligand displacement assay relative to control
Chain of D(2) dopamine receptor (Homo sapiens) (P14416 whole entry): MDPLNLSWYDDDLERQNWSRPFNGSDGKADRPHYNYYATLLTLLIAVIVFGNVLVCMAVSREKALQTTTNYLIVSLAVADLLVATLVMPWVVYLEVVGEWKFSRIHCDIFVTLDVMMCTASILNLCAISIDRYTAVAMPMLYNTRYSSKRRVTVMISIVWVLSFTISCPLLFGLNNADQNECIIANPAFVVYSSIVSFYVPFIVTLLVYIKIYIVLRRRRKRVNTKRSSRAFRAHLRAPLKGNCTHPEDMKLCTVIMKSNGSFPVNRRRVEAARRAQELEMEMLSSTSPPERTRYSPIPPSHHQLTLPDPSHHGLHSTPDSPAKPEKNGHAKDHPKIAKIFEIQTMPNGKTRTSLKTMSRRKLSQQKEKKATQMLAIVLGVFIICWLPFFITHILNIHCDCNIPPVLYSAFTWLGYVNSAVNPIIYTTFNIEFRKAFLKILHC

[13] = target: 5-hydroxytryptamine receptor 1B (Homo sapiens) (UniProt P28222); experiment: Binding affinity to 5-HT1B receptor (unknown origin) at 10000 nM by radioligand displacement assay relative to control
Chain of 5-hydroxytryptamine receptor 1B (Homo sapiens) (P28222 whole entry): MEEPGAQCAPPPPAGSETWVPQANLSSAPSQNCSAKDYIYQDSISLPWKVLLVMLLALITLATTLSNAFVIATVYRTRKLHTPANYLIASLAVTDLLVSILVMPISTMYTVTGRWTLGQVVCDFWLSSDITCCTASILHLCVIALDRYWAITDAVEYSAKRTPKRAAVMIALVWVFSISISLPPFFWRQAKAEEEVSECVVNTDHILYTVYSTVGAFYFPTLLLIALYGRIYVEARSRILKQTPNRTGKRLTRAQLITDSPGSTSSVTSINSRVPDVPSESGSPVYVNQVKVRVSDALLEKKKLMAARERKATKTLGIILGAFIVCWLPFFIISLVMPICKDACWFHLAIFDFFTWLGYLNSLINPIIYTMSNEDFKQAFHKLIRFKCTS

CCRF-CEM = experiment: Anticancer activity against human CCRF-CEM cells assessed as cell growth inhibition; format: functional, cell-based; settings: dose 1-100 µM, DDE = dose-dependent effect
[14] = target: 5-hydroxytryptamine receptor 5A (Homo sapiens) (UniProt P47898); experiment: Binding affinity to 5-HT5A receptor (unknown origin) at 10000 nM by radioligand displacement assay relative to control
Chain of 5-hydroxytryptamine receptor 5A (Homo sapiens) (P47898 whole entry): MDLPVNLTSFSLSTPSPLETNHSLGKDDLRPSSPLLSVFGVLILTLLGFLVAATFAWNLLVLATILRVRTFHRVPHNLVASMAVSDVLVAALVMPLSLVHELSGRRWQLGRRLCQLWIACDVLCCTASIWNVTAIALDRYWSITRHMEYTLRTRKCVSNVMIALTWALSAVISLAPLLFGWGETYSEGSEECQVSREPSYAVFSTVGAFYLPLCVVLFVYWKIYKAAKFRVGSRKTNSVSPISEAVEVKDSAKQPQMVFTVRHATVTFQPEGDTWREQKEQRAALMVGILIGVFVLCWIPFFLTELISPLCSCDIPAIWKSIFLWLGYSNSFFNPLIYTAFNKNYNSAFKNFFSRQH

DU-145 = experiment: Anticancer activity against human DU-145 cells assessed as cell growth inhibition; format: functional, cell-based; settings: dose 1-100 µM, DDE = dose-dependent effect
UO-31 = experiment: Anticancer activity against human UO-31 cells assessed as cell growth inhibition; format: functional, cell-based; settings: dose 1-100 µM, DDE = dose-dependent effect
[15] = Cmax in female BALB/c mouse at 5 mg/kg, ip at 30 min by LC-MS/MS analysis; format: ADME, organism-based; set-up: time 30 min, dose 5 mg/kg, route ip; settings: in vivo, 0.5 h; how it was run: as §1
U-251 = experiment: Anticancer activity against human U-251 cells assessed as cell growth inhibition; format: functional, cell-based; settings: dose 1-100 µM, DDE = dose-dependent effect
[16] = target: 5-hydroxytryptamine receptor 2A (Homo sapiens) (UniProt P28223); experiment: Binding affinity to 5-HT2A receptor (unknown origin) at 10000 nM by radioligand displacement assay relative to control
Chain of 5-hydroxytryptamine receptor 2A (Homo sapiens) (P28223 whole entry): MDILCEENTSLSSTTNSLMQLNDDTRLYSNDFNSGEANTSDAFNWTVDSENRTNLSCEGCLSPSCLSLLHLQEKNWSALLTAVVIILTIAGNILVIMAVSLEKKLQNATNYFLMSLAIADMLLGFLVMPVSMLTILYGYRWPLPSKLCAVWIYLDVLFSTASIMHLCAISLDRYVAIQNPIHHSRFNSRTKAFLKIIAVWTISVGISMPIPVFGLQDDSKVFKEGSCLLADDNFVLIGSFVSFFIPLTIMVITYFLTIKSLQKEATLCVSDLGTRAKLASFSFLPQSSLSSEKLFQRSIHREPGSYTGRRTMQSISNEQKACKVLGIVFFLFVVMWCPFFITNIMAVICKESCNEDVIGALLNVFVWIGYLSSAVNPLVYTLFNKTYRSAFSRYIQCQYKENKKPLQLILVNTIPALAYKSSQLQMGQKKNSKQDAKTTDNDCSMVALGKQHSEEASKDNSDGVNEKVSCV

N=c1c2c(-c3ccccc3)c(-c3ccccc3)n(Cc3ccccc3)c2ncn1[C@H]1CC[C@H](O)CC1 [ML-246]
Activity (RPMI-8226): Dde
Activity (PC-3M [1]): Active
Activity [2]: < 50%
Activity (SK-OV-3): Dde
Tmax [3]: 15 min
Activity (BT-549): Dde
Activity (CAKI-1): Dde
Activity (UACC-257): Dde
Activity (HT-29): Dde
Activity [4]: < 50%
IC50 (PC-3M [5]; read-out: IC50): 200 nM
IC50 (PC-3M [5]; read-out: pIC50 (converted)): 178 nM
Activity (SF-268): Dde
Activity (PC-3M [6]): Toxic
Activity (HCT-116): Dde
Activity (KM12): Dde
AUC [7]: 57.64 µM·h
Activity [8]: < 50%
Activity [9]: < 50%
Activity [10]: < 50%
Activity (IGROV-1): Dde
Activity (NCI-H226): Dde
selectivity ratio (in vitro): 38.3
Activity (MOLT-4): Dde
Activity (K562): Dde
Activity [11]: < 50%
Activity (HL-60(TB)): Dde
Activity [12]: < 50%
Activity [13]: < 50%
Activity (CCRF-CEM): Dde
Activity [14]: < 50%
Activity (DU-145): Dde
Activity (UO-31): Dde
Cmax [15]: 910 nM
Activity (U-251): Dde
Activity [16]: < 50%
